Data set [1] is classed as in vivo, human. Particulars: for relative intensity (EGCG = 1): LC-MS intensity in human plasma after ingestion of catechin-rich tea; for AUC0–6h / T1/2 / Tmax: human plasma, oral catechin-rich beverage (135 mg EGCG), mean ± SD, n = 10. Summed up: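 Ten healthy fasted men drank 350 mL of a beverage with 615 mg catechins (135 mg EGCG). Plasma was taken at 0.5–6 h, acid/ascorbate/EDTA-stabilised and stored at −80 °C. Samples went through solid-phase extraction with an ethyl gallate internal standard. Analytes were identified and quantified by Orbitrap LC–MS (calibration 1–500 ng/mL). Parameters came from noncompartmental analysis; mean ± SD.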

For a further data set, the system named is SULT1A1. The settings on record: inhibition of SULT1A1; cited from earlier work.
The subject of a further data set is SULT1A3. The settings on record: inhibition of SULT1A3; cited from earlier work.
A further data set deals with COMT. Particulars: inhibition of COMT; cited from earlier work.

Regarding `O=C(O[C@@H]1Cc2c(O)cc(O)cc2O[C@@H]1c1cc(O)c(O)c(O)c1)c1cc(O)c(OS(=O)(=O)O)c(O)c1` [EGCG-4″-sulfate], in data set [1], the “relative intensity (EGCG = 1)” value is 0.76; the “AUC0–6h” value stood at 715.2 ± 127.1 nmol·h·L^–1; the T1/2 was found to be 3.9 ± 1.5 h; the Tmax (in general, the time at which the peak concentration occurs) worked out at 2.5 ± 0.60 h.

On to `O=C(O[C@@H]1Cc2c(O)cc(O)cc2O[C@@H]1c1cc(O)c(O)c(O)c1)c1cc(O)c(O[C@@H]2O[C@H](C(=O)O)[C@@H](O)[C@H](O)[C@H]2O)c(O)c1` [EGCG-4″-glucuronide], for which, in data set [1], the “relative intensity (EGCG = 1)” value stood at 0.39, the “AUC0–6h” value stood at 198.9 ± 23.8 nmol·h·L^–1, the T1/2 came to 1.5 ± 0.64 h and the time to peak (Tmax) stood at 1.3 ± 0.26 h.

Turning to “(E)GCG-dimethyl-sulfate [(E)GCG-diMe-sulfate]”, the “relative intensity (EGCG = 1)” value in data set [1] was found to be 0.54.

As to `O=c1c(O)c(-c2ccc(O)c(O)c2)oc2cc(O)cc(O)c12` [quercetin], the IC50 (commonly the concentration that inhibits the measured activity by half) in the data set with SULT1A1 is 0.41 to 13 µM; in the data set on SULT1A3 it was 7 µM; in the data set with COMT it was 0.9 to 8.5 µM.
